Legend:
[1] = Total drug recovery in healthy human at 1500 mg, iv infusion for 1 hr as single dose after 312 hrs; format: ADME, organism-based; details: in vivo, read-out: Drug recovery
Procedure, shortened: (§1)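 Six healthy adult males, fasted ≥10 h, got one 1500 mg [14C]GSK2251052 dose ([…], 0.56 MBq) as a constant-rate 1-h IV infusion in 0.9% NaCl. Urine was collected at 0–6, 6–12 and 12–24 h, then in 24-h blocks to 336 h; feces in 24-h blocks. Urine was counted directly by LSC; feces were homogenized and combusted in duplicate before LSC. Cumulative recovery is given as mean % of dose.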

Plasma [2] = experiment: Tmax in healthy human plasma assessed as radioactivity at 1500 mg, iv infusion for 1 hr as single dose; format: ADME, organism-based; details: in vivo
Procedure, shortened: (§2)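 Healthy men got a single 1500 mg [14C] dose by 1 h i.v. infusion. K2EDTA blood was sampled up to 336 h. Radioactivity in blood and plasma was measured by LSC, with AMS for plasma below LLQ. Parent and M3 were measured by LC/MS/MS (5–10,000 ng/ml range). Noncompartmental analysis used actual times, with t1/2 = ln2/λz and Tmax observed directly, timed from infusion start.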

[3] = Drug recovery in healthy human feces at 1500 mg, iv infusion for 1 hr as single dose after 216 hrs; format: ADME, organism-based; details: faeces, read-out: Drug recovery
Liver cytosol = experiment: Drug metabolism in human liver cytosol assessed as (S)-3-(3-(aminomethyl)-1-hydroxy-1,3-dihydrobenzo[c][1,2]oxaborol-7-yloxy)propanoicacid formation at 50 to 500 uM after 3 hrs by liquid scintillation counting in presence of NAD+; format: ADME
Procedure, shortened: (§3)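 [14C]GSK2251052 was incubated in triplicate for 1 or 3 h at 37°C with 4 mg/ml S9 (monkey liver, lung or kidney; human liver), liver cytosol or liver microsomes and 7.5 mM NAD+. Buffer was pyrophosphate at pH 7.4, 8.4 or 8.8. Controls lacked cofactor or enzyme. Reactions were quenched with acetonitrile, counted by LSC, and pooled for radio-HPLC.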

[4] = Drug recovery in healthy human feces at 1500 mg, iv infusion for 1 hr as single dose after 144 hrs; format: ADME, organism-based; details: read-out: Drug recovery
Plasma [5] = experiment: AUC (0 to infinity) in healthy human plasma assessed as radioactivity at 1500 mg, iv infusion for 1 hr as single dose; format: ADME, organism-based; design: dose 1500 mg, time infinity, route intravenous; details: in vivo
Procedure, shortened: (§4)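 Six fasted healthy men received 1500 mg [14C]GSK2251052 as a 1-h i.v. infusion. Blood and plasma were sampled from predose to 336 h after infusion start. Radioactivity was counted by LSC; plasma below 870 ng eq/ml was reanalysed by accelerator MS, with predose background subtracted. Noncompartmental analysis used actual sampling times, linear-up/log-down trapezoids and CL = dose/AUC(0-∞).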

[6] = Drug recovery in healthy human urine at 1500 mg, iv infusion for 1 hr as single dose after 24 hrs; format: ADME, organism-based; details: read-out: Drug recovery
Blood [7] = experiment: Clearance in healthy human whole blood assessed as radioactivity at 1500 mg, iv infusion for 1 hr as single dose; format: ADME, organism-based; details: in vivo; procedure, shortened: as §4
Blood [8] = experiment: Volume of distribution at steady state in healthy human whole blood assessed as radioactivity at 1500 mg, iv infusion for 1 hr as single dose; format: ADME, organism-based; details: in vivo
Procedure, shortened: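 Healthy males got a 1500 mg [14C] dose as a 1-h IV infusion. K2EDTA blood was taken at serial times to 336 h. Radioactivity in blood and plasma was measured by LSC; plasma below 870 ng eq/ml was re-measured by accelerator mass spectrometry. Vss = CL × MRT, with CL = dose/AUC(0-∞), from noncompartmental analysis on actual times.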

[9] = Drug recovery in healthy human urine at 1500 mg, iv infusion for 1 hr as single dose after 72 hrs; format: ADME, organism-based; details: read-out: Drug recovery
Blood [10] = experiment: AUC (0 to infinity) in healthy human whole blood assessed as radioactivity at 1500 mg, iv infusion for 1 hr as single dose; format: ADME, organism-based; design: dose 1500 mg, route intravenous, time infinity; details: in vivo; procedure, shortened: as §4
[11] = Drug recovery in healthy human feces at 1500 mg, iv infusion for 1 hr as single dose after 288 hrs; format: ADME, organism-based; details: faeces, read-out: Drug recovery
[12] = Drug recovery in healthy human feces at 1500 mg, iv infusion for 1 hr as single dose after 312 hrs; format: ADME, organism-based; details: read-out: Drug recovery
[13] = Drug recovery in healthy human urine at 1500 mg, iv infusion for 1 hr as single dose after 192 hrs; format: ADME, organism-based; details: read-out: Drug recovery
[14] = Drug recovery in healthy human urine at 1500 mg, iv infusion for 1 hr as single dose after 120 hrs; format: ADME, organism-based; details: read-out: Drug recovery
Plasma [15] = experiment: AUC (0 to t) in healthy human plasma assessed as radioactivity at 1500 mg, iv infusion for 1 hr as single dose; format: ADME, organism-based; details: in vivo; procedure, shortened: as §4
[16] = Total drug recovery in healthy human at 1500 mg, iv infusion for 1 hr as single dose after 120 hrs; format: ADME, organism-based; details: in vivo, read-out: Drug recovery
Blood [17] = experiment: Half life in healthy human whole blood assessed as radioactivity at 1500 mg, iv infusion for 1 hr as single dose; format: ADME, organism-based; details: in vivo; procedure, shortened: as §2
[18] = Drug recovery in healthy human urine at 1500 mg, iv infusion for 1 hr as single dose after 240 hrs; format: ADME, organism-based; details: read-out: Drug recovery
[19] = Drug metabolism in healthy human urine assessed as 3-(3-(2-amino-1-hydroxyethyl)-2-hydroxyphenoxy)propanoic acid formation at 1500 mg, iv infusion for 1 hr as single dose by mass spectrometry; format: ADME, organism-based; details: in vivo
Procedure, shortened: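 Urine was collected through 336 h after a 1500 mg [14C] i.v. 1-h infusion to six men. Samples were pooled by weight (0–120 h per subject; 120–336 h composite) and centrifuged. Profiling used HPLC (Atlantis T3, ammonium acetate pH 4.5/methanol, 30°C) with fraction radioactivity counting. Identity came from Orbitrap positive-ion accurate mass. Values were given as % dose, corrected for recovery.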

[20] = Total drug recovery in healthy human at 1500 mg, iv infusion for 1 hr as single dose after 240 hrs; format: ADME, organism-based; details: in vivo, read-out: Drug recovery; procedure, shortened: as §1
[21] = Total drug recovery in healthy human at 1500 mg, iv infusion for 1 hr as single dose after 168 hrs; format: ADME, organism-based; details: in vivo, read-out: Drug recovery
[22] = Drug recovery in healthy human feces at 1500 mg, iv infusion for 1 hr as single dose after 120 hrs; format: ADME, organism-based; details: read-out: Drug recovery
Procedure, shortened: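 Feces were collected at 24-h intervals through 336 h after a 1500 mg [14C] i.v. 1-h infusion. Samples were homogenised with water and duplicate aliquots combusted for LSC. For profiling, 0–120 h pools were extracted twice with acetonitrile:methanol:water:formic acid, reconstituted, and analysed by radio-HPLC. Values were reported as % dose.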

Blood [23] = experiment: Cmax in healthy human whole blood assessed as radioactivity at 1500 mg, iv infusion for 1 hr as single dose; format: ADME, organism-based; design: dose 1500 mg, route intravenous; details: in vivo; procedure, shortened: as §4
Plasma [24] = experiment: Clearance in healthy human plasma assessed as radioactivity at 1500 mg, iv infusion for 1 hr as single dose; format: ADME, organism-based; details: in vivo; procedure, shortened: as §4
[25] = Drug recovery in healthy human feces at 1500 mg, iv infusion for 1 hr as single dose after 264 hrs; format: ADME, organism-based; details: faeces, read-out: Drug recovery
[26] = Drug recovery in healthy human urine at 1500 mg, iv infusion for 1 hr as single dose after 336 hrs; format: ADME, organism-based; details: read-out: Drug recovery
Liver microsome = experiment: Drug metabolism in human liver microsomes assessed as (S)-3-(3-(aminomethyl)-1-hydroxy-1,3-dihydrobenzo[c][1,2]oxaborol-7-yloxy)propanoicacid formation at 50 to 500 uM after 3 hrs by liquid scintillation counting in presence of NAD+; format: ADME; procedure, shortened: as §3

dose excreted at 312 h [1]: 97.8%
Tmax (Plasma [2]): 0.917 h
dose excreted at 216 h [3]: 7.6%
Drug metabolism (Liver cytosol): metabolite_not_detected
dose excreted at 144 h [4]: 7.5%
AUC (Plasma [5]): 195 µg·h/mL
dose excreted at 24 h [6]: 51.2%
CL (Blood [7]): 7.79 L/h
Vdss (Blood [8]): 116 L
dose excreted at 72 h [9]: 76.9%
AUC (Blood [10]): 193 µg·h/mL
dose excreted at 288 h [11]: 7.6%
dose excreted at 312 h [12]: 7.6%
dose excreted at 192 h [13]: 87.4%
dose excreted at 120 h [14]: 83.4%
AUCt (Plasma [15]): 191 µg·h/mL
dose excreted at 120 h [16]: 90.7%
t1/2 (Blood [17]): 14.3 h
dose excreted at 240 h [18]: 88.8%
Drug recovery [19]: metabolite_detected
dose excreted at 240 h [20]: 96.4%
dose excreted at 168 h [21]: 94%
dose excreted at 120 h [22]: 7.3%
Cmax (Blood [23]): 43700 ng/mL
CL (Plasma [24]): 7.7 L/h
dose excreted at 264 h [25]: 7.6%
dose excreted at 336 h [26]: 90.5%
Drug metabolism (Liver microsome): metabolite_not_detected
SMILES: Cl.N[14CH2][C@H]1OB(O)c2c(OCCCO)cccc21
